A short description of assay [1]: Inhibition of Yersinia PTP. Put shortly:
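Recombinant Yop51* enzyme; p-nitrophenyl phosphate at 0.5–4.0 mM in 0.05 M BISTRIS pH 6.5 with 100 mM NaCl, 0.05% Brij-35, 0.6 vol% DMSO, 0.4 mM EDTA and 1 mM DTT. Substrate and inhibitor were preincubated 5 min at 30 °C, then enzyme was added. Initial rates were read as p-nitrophenol A410 (ε 18,300 M⁻¹ cm⁻¹). Ki came from Lineweaver–Burk analysis at several inhibitor levels, reported as mean and standard deviation.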

Assay [2] is described as follows: Selectivity for human recombinant PTPbeta over Yersinia PTP.
The target in assay [3] is Receptor-type tyrosine-protein phosphatase beta (Homo sapiens, UniProt P23467). The assay can be described thus: Inhibition of human recombinant PTPbeta. Put shortly:
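Human recombinant PTPβ; 1 mM p-nitrophenyl phosphate preincubated 5 min at 30 °C with varying inhibitor concentrations in 0.05 M BISTRIS pH 7.0 with 100 mM NaCl, 0.05% Brij-35, 0.8 vol% DMSO and 1 mM diethylenetriamine pentaacetic acid. Enzyme was added to start the reaction and A410 was followed over time. IC50 is the concentration halving activity after 5 min. For competitive inhibition, Ki was taken as ½ IC50 at substrate equal to Km.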

The species named for a further assay is Homo sapiens. The assay can be described thus: Inhibition of human PP1 at 50 uM.

Calls of active or inactive are those of the source. The rule behind the calls is not given here.

One may read the Ki as the dissociation constant of the complex between target and ligand, obtained from inhibition or displacement. Higher therefore signals lower affinity. A word on the IC50: it is the concentration needed to halve the response being measured.

Sequence of Receptor-type tyrosine-protein phosphatase beta (P23467 whole entry): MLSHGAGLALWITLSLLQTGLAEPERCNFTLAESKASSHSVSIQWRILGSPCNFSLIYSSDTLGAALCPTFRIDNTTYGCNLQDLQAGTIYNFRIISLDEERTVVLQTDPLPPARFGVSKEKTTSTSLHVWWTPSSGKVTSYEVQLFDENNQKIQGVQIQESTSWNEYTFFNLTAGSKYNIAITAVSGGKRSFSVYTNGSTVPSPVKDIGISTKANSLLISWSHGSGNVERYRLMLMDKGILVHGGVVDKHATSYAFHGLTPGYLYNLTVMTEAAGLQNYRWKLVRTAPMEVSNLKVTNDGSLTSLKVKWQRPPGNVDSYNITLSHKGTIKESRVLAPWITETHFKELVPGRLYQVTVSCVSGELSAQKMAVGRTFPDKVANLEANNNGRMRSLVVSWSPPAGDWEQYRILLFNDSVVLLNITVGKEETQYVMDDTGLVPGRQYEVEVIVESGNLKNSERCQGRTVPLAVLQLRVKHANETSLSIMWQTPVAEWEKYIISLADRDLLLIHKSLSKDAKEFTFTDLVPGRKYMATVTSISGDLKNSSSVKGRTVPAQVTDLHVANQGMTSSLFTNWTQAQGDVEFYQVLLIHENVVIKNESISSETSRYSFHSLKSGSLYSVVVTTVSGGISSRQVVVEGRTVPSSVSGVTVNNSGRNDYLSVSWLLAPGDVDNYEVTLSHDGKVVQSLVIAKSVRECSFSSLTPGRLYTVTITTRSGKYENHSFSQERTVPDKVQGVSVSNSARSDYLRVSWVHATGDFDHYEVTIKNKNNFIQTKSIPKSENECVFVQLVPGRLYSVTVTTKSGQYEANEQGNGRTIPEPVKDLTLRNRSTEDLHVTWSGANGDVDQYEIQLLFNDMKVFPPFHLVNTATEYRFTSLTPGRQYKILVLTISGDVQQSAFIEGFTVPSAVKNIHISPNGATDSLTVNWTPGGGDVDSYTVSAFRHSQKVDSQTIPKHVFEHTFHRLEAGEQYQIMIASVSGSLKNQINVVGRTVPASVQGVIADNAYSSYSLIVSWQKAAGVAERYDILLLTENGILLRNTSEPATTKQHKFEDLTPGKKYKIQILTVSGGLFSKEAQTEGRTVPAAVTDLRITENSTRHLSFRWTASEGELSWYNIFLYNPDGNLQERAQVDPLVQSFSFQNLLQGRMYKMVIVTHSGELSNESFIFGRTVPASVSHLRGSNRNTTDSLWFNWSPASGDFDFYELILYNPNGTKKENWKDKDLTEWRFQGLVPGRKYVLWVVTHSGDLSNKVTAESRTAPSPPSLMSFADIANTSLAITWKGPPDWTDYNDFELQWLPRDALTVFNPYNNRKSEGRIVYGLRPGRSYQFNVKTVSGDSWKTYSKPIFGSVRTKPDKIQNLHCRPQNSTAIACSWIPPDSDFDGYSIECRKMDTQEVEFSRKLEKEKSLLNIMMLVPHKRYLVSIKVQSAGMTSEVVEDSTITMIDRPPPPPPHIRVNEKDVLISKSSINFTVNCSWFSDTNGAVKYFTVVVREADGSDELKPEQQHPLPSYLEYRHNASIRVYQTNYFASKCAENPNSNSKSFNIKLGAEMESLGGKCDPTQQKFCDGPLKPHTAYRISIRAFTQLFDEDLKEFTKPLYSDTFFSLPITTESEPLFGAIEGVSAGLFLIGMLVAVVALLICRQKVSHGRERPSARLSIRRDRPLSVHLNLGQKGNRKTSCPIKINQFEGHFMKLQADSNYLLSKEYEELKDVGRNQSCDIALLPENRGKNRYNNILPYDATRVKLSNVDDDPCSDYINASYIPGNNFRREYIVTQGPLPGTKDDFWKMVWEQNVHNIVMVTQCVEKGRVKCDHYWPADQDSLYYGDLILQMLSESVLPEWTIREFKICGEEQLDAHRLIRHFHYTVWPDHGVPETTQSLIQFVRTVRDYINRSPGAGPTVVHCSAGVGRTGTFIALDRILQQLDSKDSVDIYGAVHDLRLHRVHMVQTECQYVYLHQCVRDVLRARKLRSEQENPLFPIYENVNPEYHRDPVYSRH

In assay [1], `CCCOc1c2cccc1Cc1cc(C(P(=O)(O)O)P(=O)(O)O)cc(c1O)Cc1cccc(c1OCCC)Cc1cccc(c1O)C2` showed an inhibitory constant (Ki) of 7.1 µM.

Turning to `O=P(O)(O)C(c1cc2c(O)c(c1)Cc1cc(C(P(=O)(O)O)P(=O)(O)O)cc(c1O)Cc1cc(C(P(=O)(O)O)P(=O)(O)O)cc(c1O)Cc1cc(C(P(=O)(O)O)P(=O)(O)O)cc(c1O)C2)P(=O)(O)O`, in assay [1], the affinity, expressed as Ki, was 40 µM.

In the case of `O=P(O)(O)C(c1ccc(O)cc1)P(=O)(O)O`, the affinity in assay [1], expressed as Ki, was 570 µM.

Consider `O=P(O)(O)Cc1cc2c(O)c(c1)Sc1cc(CP(=O)(O)O)cc(c1O)Sc1cc(CP(=O)(O)O)cc(c1O)Sc1cc(CP(=O)(O)O)cc(c1O)S2`, for which the fold change (FC) in assay [2] amounted to 3. The compound further displayed an inhibition constant Ki in assay [1] of 0.22 µM. In addition, in assay [3], the IC50 turned out to be 0.13 µM. Also, in the assay filed under Homo sapiens, the outcome was inactive.

As for `O=P(O)(O)Cc1cc2c(O)c(c1)Cc1cc(CP(=O)(O)O)cc(c1O)Cc1cc(CP(=O)(O)O)cc(c1O)Cc1cc(CP(=O)(O)O)cc(c1O)C2`, in assay [1], the inhibitory constant (Ki) turned out to be 0.92 µM. Moreover, in assay [3], the IC50 is 3.8 µM. Further, the outcome in the assay filed under Homo sapiens was inactive.

In assay [1], `CCCOc1c2cccc1Cc1cc(C(P(=O)(O)O)P(=O)(O)O)cc(c1O)Cc1cccc(c1OCCC)Cc1cc(C(P(=O)(O)O)P(=O)(O)O)cc(c1O)C2` registered a Ki of 1.4 µM. In addition, the IC50 in assay [3] turned out to be 32 µM. For the same compound, the result in the assay listed under Homo sapiens was inactive.

These data come from ChEMBL document CHEMBL1153248, “Inhibition of Yersinia protein tyrosine phosphatase by phosphonate derivatives of calixarenes” (Bioorg Med Chem Lett, 2010).
